Reference: ChEMBL document CHEMBL4014308, “Amphiphilic Tobramycin-Lysine Conjugates Sensitize Multidrug Resistant Gram-Negative Bacteria to Rifampicin and Minocycline” (J Med Chem, 2017)
Active and inactive are the calls of the source. The calls are words filed in the database; no cut-off is given here.

What was measured:
Staphylococcus aureus = test: Antibacterial activity against Staphylococcus aureus ATCC 29213 after 18 hrs by microtiter dilution assay; assay type: functional; details: ATCC 29213, 18 h
Outline: (§1)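 Broth microdilution following CLSI guidelines. An overnight culture was adjusted to 0.5 McFarland in saline, then diluted 1:50 in Mueller-Hinton broth. This inoculum was added in equal volume to 2-fold serial dilutions of agent in MHB and incubated 18 h at 37 °C. MIC was the lowest concentration with no visible growth.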

Acinetobacter baumannii [1] = test: Synergistic antibacterial activity against multidrug-resistant Acinetobacter baumannii 110193 after 18 hrs in presence of rifampicin by checkerboard assay; assay type: functional; details: Acinetobacter baumannii, 110193, 18 h
Outline: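 Checkerboard in MHB with a 10 × 7 matrix: antibiotic serially diluted along one axis, adjuvant along the other. Inoculum was a 1:50 dilution of a 0.5 McFarland suspension, incubated 18 h at 37 °C and read on a plate reader. Each FIC is the concentration in a no-growth well divided by the MIC alone; FIC index is their sum, with ≤0.5 taken as synergy.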

Pseudomonas aeruginosa [2] = test: Potentiation of chloramphenicol-induced antibacterial activity against Pseudomonas aeruginosa PAO1 at 4 ug/ml after 18 hrs by checkerboard assay; assay type: functional
Outline: (§2)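 Checkerboard in Mueller-Hinton broth: antibiotic serially diluted along one axis and adjuvant along the other (10 × 7 matrix). Inoculum from a 0.5 McFarland saline suspension diluted 1:50 in MHB; 18 h at 37 °C, then plate read. MIC is the lowest concentration with no growth. FIC of each agent is its concentration in a no-growth well divided by its MIC alone; FIC index is the sum of both. FIC index ≤0.5 counts as synergy.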

Acinetobacter baumannii [3] = test: Potentiation of rifampicin-induced antibacterial activity against multidrug-resistant Acinetobacter baumannii 110193 at 4 ug/ml after 18 hrs by checkerboard assay; assay type: functional; outline: as §2
Pseudomonas aeruginosa [4] = test: Potentiation of minocycline-induced antibacterial activity against multidrug/extremely drug-resistant/colistin-susceptible Pseudomonas aeruginosa isolate 101885 assessed as fold reduction in minocycline MIC at 4 ug/ml after 18 hrs by checkerboard assay relative to control; assay type: functional
Outline: (§3)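 Checkerboard in Mueller-Hinton broth, 10 × 7 matrix, with the adjuvant held at 4 µg/mL. Inoculum from a 0.5 McFarland suspension diluted 1:50; 18 h at 37 °C. Antibiotic MIC (lowest concentration with no growth) with adjuvant is compared with the antibiotic MIC alone, giving a fold reduction.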

[5] = Ratio of cytotoxic concentration against human DU145 cells to synergistic concentration for Pseudomonas aeruginosa PAO1 in presence of minocycline
Acinetobacter baumannii [6] = test: Potentiation of rifampicin-induced antibacterial activity against multidrug-resistant Acinetobacter baumannii AB031 at 4 ug/ml after 18 hrs by checkerboard assay; assay type: functional; outline: as §2
[7] = Toxicity in Galleria mellonella assessed as survival rate at 200 mg/kg for 4 days relative to control; assay type: organism-based; details: in vivo
Outline: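 Galleria mellonella larvae, about 250 mg each, were used within 7 days of delivery. Compound alone was injected at 100 and 200 mg/kg with no bacterial challenge, ten larvae per group. Larvae were kept at 37 °C and survival was scored over 96 h.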

Klebsiella pneumoniae = test: Synergistic antibacterial activity against multidrug-resistant Klebsiella pneumoniae 116381 after 18 hrs in presence of minocycline by checkerboard assay; assay type: functional; details: Klebsiella pneumoniae, 116381, 18 h
Outline: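 Checkerboard in Mueller-Hinton broth: antibiotic serially diluted along one axis and adjuvant along the other (10 × 7 matrix). Inoculum was overnight culture set to 0.5 McFarland in saline, then diluted 1:50 in broth. Incubated 18 h at 37 °C. MIC was the lowest concentration with no growth. FIC index is the sum of both FICs (combination concentration ÷ MIC alone); ≤0.5 counted as synergy.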

Pseudomonas aeruginosa [8] = test: Potentiation of moxifloxacin-induced antibacterial activity against Pseudomonas aeruginosa PAO1 at 4 ug/ml after 18 hrs by checkerboard assay; assay type: functional; outline: as §2
Acinetobacter baumannii [9] = test: Potentiation of rifampicin-induced antibacterial activity against multidrug-resistant Acinetobacter baumannii AB027 at 4 ug/ml after 18 hrs by checkerboard assay; assay type: functional; outline: as §2
Pseudomonas aeruginosa [10] = test: Potentiation of minocycline-induced antibacterial activity against multidrug/extremely drug-resistant/colistin-susceptible Pseudomonas aeruginosa isolate P262-101856 at 4 ug/ml after 18 hrs by checkerboard assay; assay type: functional; outline: as §2
Pseudomonas aeruginosa [11] = test: Synergistic antibacterial activity against Pseudomonas aeruginosa PAO1 after 18 hrs in presence of erythromycin by checkerboard assay; assay type: functional; details: PAO1, 18 h
Outline: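 Checkerboard in MHB: antibiotic diluted along one axis and adjuvant along the other (10 × 7 matrix). Inoculum was a 1:50 dilution in MHB of a 0.5 McFarland saline suspension; incubated 18 h at 37 °C. Each FIC = concentration in the no-growth well divided by the MIC alone; FIC index = sum of both FICs. ≤0.5 synergy, 0.5–4 no interaction, ≥4 antagonism.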

Acinetobacter baumannii [12] = test: Potentiation of minocycline-induced antibacterial activity against multidrug-resistant Acinetobacter baumannii AB030 at 4 ug/ml after 18 hrs by checkerboard assay; assay type: functional; outline: as §2
Pseudomonas aeruginosa [13] = test: Potentiation of minocycline-induced antibacterial activity against multidrug/extremely drug-resistant/colistin-resistant Pseudomonas aeruginosa isolate 91433 assessed as fold reduction in minocycline MIC at 4 ug/ml after 18 hrs by checkerboard assay relative to control; assay type: functional; outline: as §3
[14] = Ratio of cytotoxic concentration against human JIMT1 cells to synergistic concentration for Pseudomonas aeruginosa PAO1 in presence of rifampicin
Pseudomonas aeruginosa [15] = test: Antibacterial activity against gentamicin-resistant Pseudomonas aeruginosa isolate CAN-ICU 62308 after 18 hrs by microtiter dilution assay; assay type: functional; details: isolate CAN-ICU 62308, 18 h; outline: as §1
Pseudomonas aeruginosa [16] = test: Potentiation of minocycline-induced antibacterial activity against Pseudomonas aeruginosa PAO1 after 25 serial passages at 0.125 times MIC by microtiter dilution assay; assay type: functional
Outline: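 Sequential passaging of wild-type PAO1 with single drugs or drug combinations. MIC was tested in MHB for 18 h. Cells from the well at half the MIC were adjusted to 0.5 McFarland in saline, diluted 1:50 in fresh MHB and used for the next MIC test. This was repeated for 25 passages, and the fold change in MIC was plotted against passage number.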

Pseudomonas aeruginosa [17] = test: Antibacterial activity against multidrug/extremely drug-resistant/colistin-susceptible Pseudomonas aeruginosa isolate P262-101856 infected in Galleria mellonella assessed as mortality at 75 mg/kg after 24 hrs relative to control; assay type: functional; details: isolate P262-101856, 24 h
Outline: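 Galleria mellonella larvae (about 250 mg, used within 7 days; 15 per group) were injected with 10 µL of XDR P. aeruginosa P262 at 1.0×10^3 CFU/mL. At 2 h they received a single 10 µL injection: monotherapy at 75 mg/kg, or combinations at 12.5+12.5 to 75+75 mg/kg. PBS vehicle served as control. Survival was scored over 24 h at 37 °C.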

[18] = test system: Staphylococcus epidermidis; test: Antibacterial activity against methicillin-resistant Staphylococcus epidermidis isolate CAN-ICU 61589 after 18 hrs by microtiter dilution assay; assay type: functional; details: isolate CAN-ICU 61589, 18 h; outline: as §1
Pseudomonas aeruginosa [19] = test: Potentiation of amikacin-induced antibacterial activity against Pseudomonas aeruginosa PAO1 at 4 ug/ml after 18 hrs by checkerboard assay; assay type: functional; outline: as §2
[20] = Ratio of cytotoxic concentration against human JIMT1 cells to synergistic concentration for Pseudomonas aeruginosa PAO1 in presence of minocycline

For `Cl.Cl.Cl.Cl.Cl.Cl.Cl.NCCCC[C@H](N)C(=O)N(CCCCCCCCCCCCO[C@@H]1[C@@H](O[C@H]2O[C@H](CO)[C@@H](O)[C@H](N)[C@H]2O)[C@H](N)C[C@H](N)[C@H]1O[C@H]1O[C@H](CN)[C@@H](O)C[C@H]1N)Cc1c2ccccc2c(Cl)c2ccccc12`, the MIC (Staphylococcus aureus) was 8 µg/mL, the MIC (Acinetobacter baumannii [1]) was 1 µg/mL and the “fractional inhibitory concentration index (FICI)” value (Pseudomonas aeruginosa [2]) was 0.156. For the same compound, the “fractional inhibitory concentration index (FICI)” value (Acinetobacter baumannii [3]) was 0.095, the “fold change (FC)” value (Pseudomonas aeruginosa [4]) was 16 and the Ratio [5] was 6. For the same compound, the “fractional inhibitory concentration index (FICI)” value (Acinetobacter baumannii [6]) was 0.09, the survival at 96 h [7] was 100% and the MIC (Klebsiella pneumoniae) was 16 µg/mL. For the same compound, the “fractional inhibitory concentration index (FICI)” value (Pseudomonas aeruginosa [8]) was 0.313, the “fractional inhibitory concentration index (FICI)” value (Acinetobacter baumannii [9]) was 0.079 and the “fractional inhibitory concentration index (FICI)” value (Pseudomonas aeruginosa [10]) was 0.133. For the same compound, the MIC (Pseudomonas aeruginosa [11]) was 4 µg/mL, the “fractional inhibitory concentration index (FICI)” value (Acinetobacter baumannii [12]) was 0.375 and the “fold change (FC)” value (Pseudomonas aeruginosa [13]) was 128. The Ratio [14] was 6, the MIC (Pseudomonas aeruginosa [15]) was 16 µg/mL and the Activity (Pseudomonas aeruginosa [16]) was “Active”. For the same compound, the mortality at 75 mg/kg (Pseudomonas aeruginosa [17]) was 100%, the MIC [18] was 4 µg/mL and the “fractional inhibitory concentration index (FICI)” value (Pseudomonas aeruginosa [19]) was 1.063. It also gave a Ratio [20] of 6.
